Test results taken from ChEMBL document CHEMBL5608261, “Pharmacophore Establishment and Optimization of Saturated 1,6-Naphthyridine-Fused Quinazolinones that Inhibit Meningoencephalitis-Causing Naegleria fowleri” (J Med Chem, 2024).
Converted amounts (≈) assume the structure as drawn. The source made the active and inactive calls. The rule behind the calls is not given here.

How the values were obtained:
Naegleria fowleri [1] = assay: Anti-ameobic activity against Naegleria fowleri TY (ATCC 30107) trophozoites assessed as inhibition of amoeba growth incubated for 48 hrs by CellTiter-Glo assay; format: functional, organism-based
Outline: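 TY strain (ATCC 30107) trophozoites, seeded at 1 × 10^4 cells/mL, were exposed 48 h (37 °C, 5% CO2) to vehicle or compound, with concentrations initially 20 to 0.375 μM. CellTiter-Glo luminescence gave % growth inhibition versus controls. EC50 was fit from triplicate runs (n = 3, ± SEM).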

[2] = Drug concentration in female CD-1 mouse plasma at 11 mg/kg, iv measured after 2 hrs by LC-MS/MS analysis; format: ADME, organism-based
Outline: (§1)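 Female CD-1 mice (n = 3/group) received one bolus of 11 mg/kg (actual dose; 10 mg/kg intended) IV or PO. Plasma was sampled at six time points over 12 h, and brain homogenate was taken at the 12 h end point. […] Mean ± SD.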

Naegleria fowleri [3] = assay: Anti-ameobic activity against Naegleria fowleri Nf69 (ATCC 30215) trophozoites infected in female CD-1 mouse model assessed as reduction in infection at 11 mg/kg, ip pre-infected for 48 hrs from day 0 followed by twice daily compound administration from day 2 to day 6 and […]; format: functional, organism-based; conditions: time 6.0 day
[4] = Drug concentration in female CD-1 mouse brain at 11 mg/kg, iv measured after 12 hrs by LC-MS/MS analysis; format: ADME, organism-based; conditions: read-out: Ct; outline: as §1
[5] = Toxicity in female CD-1 mouse infected with Naegleria fowleri Nf69 (ATCC 30215) trophozoites assessed as adverse effect at 50 mg/kg, ip pre-infected for 48 hrs from day 0 followed by single bolus compound administration from day 2 to day 6 and measured on day 14 post-infection; format: organism-based; conditions: in vivo, 312 h, time 13 day
[6] = AUCinfinity in female CD-1 mouse at 11 mg/kg, po measured after 12 hrs by LC-MS/MS analysis; format: ADME, organism-based; conditions: in vivo; outline: as §1
[7] = AUCinfinity in female CD-1 mouse at 11 mg/kg, iv measured after 12 hrs by LC-MS/MS analysis; format: ADME, organism-based; conditions: in vivo; outline: as §1
[8] = Metabolic stability in human liver microsomes assessed as half-life; format: ADME, Microsome
Naegleria fowleri [9] = assay: Anti-ameobic activity against Naegleria fowleri Nf69 (ATCC 30215) trophozoites infected in female CD-1 mouse model assessed as median survival day at 11 mg/kg, ip pre-infected for 48 hrs from day 0 followed by twice daily compound administration from day 2 to day 6 and measured on day 14 post-infection (reference value: 5.4 day ); format: functional; conditions: time 13 day
Outline: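 Female CD-1 mice (n = 6/group) were infected intranasally with Nf69 trophozoites on day 0. After a 48 h establishment period, they received IP dosing at 11 mg/kg twice daily for 5 days. Infected controls received vehicle only. The study lasted 14 days, with Kaplan–Meier survival, and the brains of survivors were cultured for viable amoeba.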

[10] = Oral bioavailability in female CD-1 mouse at 11 mg/kg measured after 12 hrs by LC-MS/MS analysis; format: ADME, organism-based; conditions: in vivo; outline: as §1
Naegleria fowleri [11] = assay: Anti-ameobic activity against Naegleria fowleri Nf69 (ATCC 30215) trophozoites assessed as inhibition of amoeba growth incubated for 48 hrs by CellTiter-Glo assay; format: functional, organism-based; conditions: Naegleria fowleri, Nf69 (ATCC 30215), 48 h
Outline: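 Axenic Nf69 trophozoites were seeded at 1 × 10^4 cells/mL in Nelson's complete medium with 10% heat-inactivated FBS. Compound was added at 20 to 0.375 μM (lower ranges for very potent compounds), with vehicle controls, for 48 h at 37 °C and 5% CO2. CellTiter-Glo luminescence gave % growth inhibition versus controls, and triplicate means were fitted to dose–response curves for EC50.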

[12] = Selectivity index, ratio of CC50 for cytotoxicity against human SH-SY5Y cells to EC50 for anti-amoebic activity against Naegleria fowleri Nf69 (ATCC 30215) assessed as inhibition of amoeba growth; format: toxicity, cell-based; conditions: SH-SY5Y cells, read-out: Ratio CC50/EC50
[13] = Drug concentration in CD-1 mouse brain infected with Naegleria fowleri Nf69 (ATCC 30215) trophozoites assessed as adverse effect at 50 mg/kg, ip pre-infected for 48 hrs from day 0 followed by single bolus compound administration from day 2 to day 6 and measured on day 14 post-infection; format: ADME, organism-based; conditions: time 13 day, read-out: Ct
[14] = Half-life in female CD-1 mouse at 11 mg/kg, po measured after 12 hrs by LC-MS/MS analysis; format: ADME, organism-based; conditions: in vivo; outline: as §1
[15] = Drug concentration in female CD-1 mouse plasma at 11 mg/kg, po measured after 4 hrs by LC-MS/MS analysis; format: ADME, organism-based; outline: as §1
[16] = Drug concentration in female CD-1 mouse plasma at 11 mg/kg, iv measured after 0.5 hrs by LC-MS/MS analysis; format: ADME, organism-based; outline: as §1
[17] = Ratio of drug concentration in female CD-1 mouse brain to plasma at 44 mg/kg, ip measured after 4 hrs by LC-MS/MS analysis; format: ADME, organism-based
Outline: (§2)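 Female CD-1 mice (n = 3/group) received one intraperitoneal bolus of 44 mg/kg (actual dose; 50 mg/kg intended). Plasma was sampled at 2 and 4 h and brain homogenate at 4 h. Brain-to-plasma ratio = brain over plasma concentration at 4 h. Mean ± SD.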

[18] = Half-life in female CD-1 mouse at 11 mg/kg, iv measured after 12 hrs by LC-MS/MS analysis; format: ADME, organism-based; conditions: in vivo; outline: as §1
[19] = Drug concentration in female CD-1 mouse plasma at 11 mg/kg, po measured after 8 hrs by LC-MS/MS analysis; format: ADME, organism-based; outline: as §1
[20] = Drug concentration in female CD-1 mouse plasma at 11 mg/kg, iv measured after 4 hrs by LC-MS/MS analysis; format: ADME, organism-based; outline: as §1
[21] = Metabolic stability in CD-1 mouse liver microsomes assessed as half-life incubated for 60 mins by LC-MS/MS analysis; format: ADME, Microsome; conditions: 1 h
Outline: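 Half-life measured in CD-1 mouse liver microsomes with NADPH over a 60 min exposure.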

[22] = Volume of distribution in female CD-1 mouse at 11 mg/kg, iv measured after 12 hrs by LC-MS/MS analysis; format: ADME, organism-based; conditions: in vivo; outline: as §1
[23] = Protein binding in CD-1 mouse plasma incubated for 4 hrs by equilibrium dialysis based LC-MS/MS analysis; format: ADME, cell-free; conditions: mouse, 4 h
[24] = Drug concentration in female CD-1 mouse plasma at 11 mg/kg, iv measured after 8 hrs by LC-MS/MS analysis; format: ADME, organism-based; outline: as §1
SH-SY5Y = assay: Cytotoxicity against human SH-SY5Y cells assessed as reduction in cell viability incubated for 72 hrs by CellTiter-Glo assay; format: toxicity, cell-based; conditions: sh-sy5y, 72 h
Outline: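 SH-SY5Y cells at 2000 per well attached overnight at 37 °C. Compound from 20 mM DMSO stocks was added in triplicate as a dose series starting at 20 μM, with doxorubicin as positive control.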

[25] = Drug concentration in female CD-1 mouse plasma at 11 mg/kg, po measured after 2 hrs by LC-MS/MS analysis; format: ADME, organism-based; outline: as §1
[26] = Drug concentration in female CD-1 mouse plasma at 44 mg/kg, ip measured after 2 hrs by LC-MS/MS analysis; format: ADME, organism-based; outline: as §2
[27] = Drug concentration in female CD-1 mouse plasma at 11 mg/kg, po measured after 0.5 hrs by LC-MS/MS analysis; format: ADME, organism-based; outline: as §1
[28] = Drug concentration in female CD-1 mouse brain at 11 mg/kg, po measured after 12 hrs by LC-MS/MS analysis; format: ADME, organism-based; conditions: read-out: Ct; outline: as §1
[29] = Kinetic solubility of compound at pH 7.4 incubated for 24 hrs by HPLC analysis; format: physicochemical; conditions: buffer, pH 7.4, read-out: Kinetic_solubility
[30] = Drug concentration in female CD-1 mouse plasma at 11 mg/kg, po measured after 12 hrs by LC-MS/MS analysis; format: ADME, organism-based; outline: as §1
[31] = Drug concentration in female CD-1 mouse plasma at 11 mg/kg, iv measured after 12 hrs by LC-MS/MS analysis; format: ADME, organism-based; outline: as §1
[32] = Drug concentration in female CD-1 mouse brain at 44 mg/kg, ip measured after 4 hrs by LC-MS/MS analysis; format: ADME, organism-based; conditions: read-out: Ct; outline: as §2

## COc1cc2nc3n(c(=O)c2cc1Cl)CC[C@H]1[C@H]3CCCN1CC1COC1
Naegleria fowleri [1]
  EC50: 14 nM
[2]
  concentration at 2 h: 882 ng/mL
Naegleria fowleri [3]
  Activity: inactive
[4]
  concentration at 12 h: 13.3 ng/g
[5]
  Activity: Non-Toxic
[6]
  AUC: 1920 ng·h/mL
[7]
  AUC: 5010 ng·h/mL
[8]
  t1/2: 1.54 h
Naegleria fowleri [9]
  MSD: 6.1 days
[10]
  F: 38%
Naegleria fowleri [11]
  EC50: 12 nM
[12]
  selectivity ratio: 192
[13]
  concentration at 312 h: ~20 µM
[14]
  t1/2: 1.1 h
[15]
  concentration at 4 h: 254 ng/mL
[16]
  concentration at 0.5 h: 2110 ng/mL
[17]
  BPR: 4.7
[18]
  t1/2: 1 h
[19]
  concentration at 8 h: 21.1 ng/mL
[20]
  concentration at 4 h: 281 ng/mL
[21]
  t1/2: 0.803 h
[22]
  Vd: 3.7 L/kg
[23]
  PPB: 74%
[24]
  concentration at 8 h: 18.1 ng/mL
SH-SY5Y
  CC50: 2300 nM
[25]
  concentration at 2 h: 459 ng/mL
[26]
  concentration at 2 h: 3850 ng/mL
[27]
  concentration at 0.5 h: 469 ng/mL
[28]
  concentration at 12 h: 10.4 ng/g
[29]
  solubility kinetic at 24 h: 23.9 µM (≈ 9.32 µg/mL)
[30]
  concentration at 12 h: 2 ng/mL
[31]
  concentration at 12 h: 2.6 ng/mL
[32]
  concentration at 4 h: 9090 ng/g
